Our source for the Activity and IC50 values is ChEMBL document CHEMBL1914312, “(8R)-3β,8-dihydroxypolypoda-13E,17E,21-triene induces cell cycle arrest and apoptosis in treatment-resistant prostate cancer cells” (J Nat Prod, 2011).

Activity calls are given as the source filed them. The rule behind the calls is not given here.

Series [1] concerns PC-3. Nature of the series: Antiproliferative activity against human PC3 cells assessed as reduction in colony formation after 21 days using crystal violet staining by anchorage-independent soft agar assay. It counts as functional, cell-based. In short, it runs like this: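 PC-3 cells (Ham's F12-K, 10% FCS) seeded at 1000 cells/cm2 in 0.35% agar with 10 μM compound or solvent; colonies grown 21 days, fixed and stained with crystal violet.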

Series [2] concerns PC-3. Nature of the series: Induction of cell cycle arrest in human PC3 assessed as accumulation of cells at G0/G1-phase at 10 uM after 24 hrs by propidium iodide staining-based FACS analysis (reference value: 58.7 +/- 1.4%). It counts as functional. On the technique in general: Flow cytometry measures light scatter and fluorescence of single cells or particles in a stream.
Series [3] deals with PC-3. Briefly: Induction of apoptosis in human PC3 cells assessed as increase in phosphatidylserine expression on outer cell membrane leaflet at 3 to 30 uM by annexin V-FITC and propidium iodine staining-based by flow cytometric analysis. It counts as functional. The conditions noted are these: TDE = time-dependent effect. The procedure, abridged: (§1)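 PC-3 cells exposed 48 and 72 h, adherent cells detached with citric saline, stained with FITC-annexin V and propidium iodide, analysed by flow cytometry for annexin V+ cells. Means ± SEM of three experiments, Newman-Keuls test.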

Series [4] has as its system PC-3. Briefly: Induction of apoptosis in human PC3 cells assessed as DNA fragmentation at 10 uM after 72 hrs by SDS-PAGE analysis. In kind it is functional, cell-based. Particulars: in the assay text read “agarose gel electrophoresis” for “SDS-PAGE analysis”. The procedure, abridged: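 PC-3 cells cultured with compound or solvent for 72 h; floating cells lysed in buffer of 100 mM Tris-HCl pH 8.0, 2 mM EDTA, 0.8% SDS, RNase A and proteinase K; DNA ladder resolved on 1.5% agarose gel.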

The subject of series [5] is PC-3. Nature of the series: Antitumor activity against human PC3 cells xenografted in chicken chorioallantoic membrane assessed as decrease in tumor size treated topically QD for 4 days by immunohistochemical analysis. In kind it is functional, cell-based. In short, it runs like this: (§2)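 0.7× 10^6 log-phase PC-3 cells in 20 μL medium/matrigel (1:1) grafted onto chicken CAM; from day 1, topical 20 μL compound or solvent once daily for 4 days. Xenografts fixed, paraffin-embedded, immunostained for Ki-67 with hematoxylin counterstain; staining quantified by image analysis; n = 3–6.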
A general note: In xenograft studies the graft and the host belong to different species.

Series [6] has as its system PC-3. Briefly: Cytotoxicity against human PC3 cells at 4 uM after 72 hrs by XTT assay. In kind it is functional, cell-based. Particulars: PC-3, 72 h. In general terms: Tetrazolium assays rely on reduction of a dye to a coloured formazan, in cell work by metabolically active cells.
The test system of series [7] is PC-3. Nature of the series: Cytotoxicity against human PC3 cells after at 30 uM after 48 to 72 hrs by XTT assay. It counts as functional, cell-based.
For series [8], the system named is PC-3. Nature of the series: Induction of apoptosis in human PC3 cells assessed as increase in phosphatidylserine expression on outer cell membrane leaflet after 48 to 72 hrs by annexin V-FITC and propidium iodine staining-based by flow cytometric analysis. In kind it is functional. The procedure, abridged: as §1
In series [9] the test system is PC-3. Nature of the series: Cytotoxicity against human PC3 cells assessed as cell death at 3 to 30 uM after 48 hrs by LDH-release assay in presence of 10 uM of pan-caspase inhibitor z-VAD-fmk.
The test system of series [10] is PC-3. Nature of the series: Induction of cell cycle arrest in human PC3 cells assessed as change in p21WAF1/Cip1 level at 3 to 10 uM after 48 hrs by Western blot analysis. It counts as functional, cell-based. The procedure, abridged:
(§3)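 PC-3 whole-cell lysates at equal protein separated by SDS-PAGE and immunoblotted for cyclin D1 (24 h treatment) or cyclin E and p21Waf1/Cip1 (48 h treatment); actin as loading control; three independent repeats.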

Series [11] deals with PC-3. Nature of the series: Induction of cell cycle arrest in human PC3 assessed as accumulation of cells at G0/G1-phase at 10 uM after 48 hrs by propidium iodide staining-based FACS analysis (reference value: 58.8 +/- 2.2%). It counts as functional.
Series [12] concerns PC-3. Briefly: Induction of cell cycle arrest in human PC3 assessed as accumulation of cells at S-phase at 10 uM after 24 hrs by propidium iodide staining-based FACS analysis (reference value: 22.4 +/- 1.3%). It counts as functional.
Series [13] deals with PC-3. Briefly: Induction of cell cycle arrest in human PC3 assessed as accumulation of cells at S-phase at 10 uM after 48 hrs by propidium iodide staining-based FACS analysis (reference value: 23.9 +/- 1.1%). It counts as functional.
Series [14] has as its system PC-3. Nature of the series: Cytotoxicity against human PC3 cells at 30 uM after 48 hrs by XTT assay. The conditions noted are these: PC-3, 48 h. It counts as functional, cell-based.
In series [15] the test system is PC-3. Briefly: Induction of cell cycle arrest in human PC3 cells assessed as decrease in cyclin D1 expression at 3 to 10 uM after 24 hrs by Western blot analysis. It counts as functional, cell-based. In short, it runs like this:
as §3

Series [16] has as its system PC-3. Nature of the series: Cytotoxicity against human PC3 cells at 10 '-5 to 10 uM after 72 hrs by XTT assay. It counts as functional, cell-based.
Series [17] in a line: Cytotoxicity against human RWPE1 cells at 1 to 30 uM after 48 hrs by XTT assay. In kind it is cell-based. The conditions noted are these: rwpe-1, 48 h. In short, it runs like this:
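Normal prostate epithelial RWPE-1 cells (HPV18-immortalized) grown in keratinocyte serum-free medium, 3–5 × 10^3 cells/well, treated 48 h; viability by XTT reduction (final 125 μM XTT, 25 μM phenazine methosulfate, 4 h), A450. Means ± SEM of 3–5 experiments in triplicate.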

Series [18] concerns PC-3. Briefly: Induction of cell cycle arrest in human PC3 assessed as accumulation of cells at G2/M-phase at 10 uM after 24 hrs by propidium iodide staining-based FACS analysis (reference value: 18.9 +/- 0.3%). It counts as functional.
Series [19] relates to PC-3. Briefly: Induction of cell cycle arrest in human PC3 assessed as accumulation of cells at G2/M-phase at 10 uM after 48 hrs by propidium iodide staining-based FACS analysis (reference value: 17.3 +/- 1.2%). In kind it is functional.
In series [20] the test system is PC-3. Nature of the series: Antitumor activity against human PC3 cells xenografted in chicken chorioallantoic membrane assessed as inhibition of cell proliferation treated topically QD for 4 days by immunohistochemical analysis. In kind it is functional, cell-based. In short, it runs like this:
as §2

Series [21] relates to PC-3. Briefly: Induction of cell cycle arrest in human PC3 cells assessed as decrease in cyclin E expression at 3 to 10 uM after 48 hrs by Western blot analysis. In kind it is functional, cell-based. In short, it runs like this:
as §3

In series [22] the test system is PC-3. Nature of the series: Antitumor activity against human PC3 cells xenografted in chicken chorioallantoic membrane assessed as inhibition of tumor angiogenesis treated topically QD for 4 days using desmin staining by immunohistochemical analysis. In kind it is functional, cell-based. In short, it runs like this: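 PC-3 cells (0.7× 10^6 in 20 μL medium/matrigel 1:1) grafted onto chicken CAM, dosed topically with 20 μL compound or solvent once daily for 4 days from day 1. Paraffin sections immunostained for desmin as angiogenesis marker, hematoxylin counterstain; staining quantified by image analysis; n = 3–6.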

In series [23] the test system is PC-3. Briefly: Induction of cell cycle arrest in human PC3 assessed as accumulation of cells at G2/M-phase at 10 nM after 48 hrs by propidium iodide staining-based FACS analysis. In kind it is functional. The procedure, abridged:
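Positive-control treatment of PC-3 cells, then trypsinization, 70% ethanol fixation, propidium iodide DNA staining with 40 μg/mL RNase A, flow cytometric DNA content and modelled phase distribution.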

For series [24], the system named is PC-3. Briefly: Cytotoxicity against human PC3 cells after at 10 uM after 72 hrs by XTT assay. In kind it is functional, cell-based.
Series [25] has as its system PC-3. Briefly: Induction of apoptosis in human PC3 cells assessed as increase in phosphatidylserine expression on outer cell membrane leaflet at 10 uM by annexin V-FITC and propidium iodine staining-based by flow cytometric analysis. In kind it is functional. Particulars: TDE = time-dependent effect. In short, it runs like this:
as §1

In the case of `CC(C)=CCC/C(C)=C/CC/C(C)=C/CC[C@@H]1[C@@]2(C)CC[C@H](O)C(C)(C)[C@@H]2CC[C@@]1(C)O`, the Activity result in the series with PC-3 [1] is “Dose-dependent effect”; with PC-3 [2], 75.4%; in the series on PC-3 [3], “tde”; in the series on PC-3 [5] it was “Dose-dependent effect”; with PC-3 [8] it was “Dose-dependent effect”; with PC-3 [11], 74.2%. The Activity with PC-3 [12] is 5.6%; in the series with PC-3 [13], 9.3%; in series [17], “Non-toxic”; in the series with PC-3 [18], 18.9%; with PC-3 [19], 17.3%; in the series on PC-3 [20], “Dose-dependent effect”. Further, the Activity result in the series on PC-3 [22] is “Dose-dependent effect”. For the same compound, the result with PC-3 [4], in the series with PC-3 [7], in the series with PC-3 [15], with PC-3 [16] and in the series on PC-3 [21] was Active. Besides, the IC50 amounted to 4 µM in the series on PC-3 [6] and 30 µM in the series on PC-3 [14]. The result in the series on PC-3 [9] and with PC-3 [10] was inactive.
Regarding `CC(=O)O[C@@]12CO[C@@H]1C[C@H](O)[C@@]1(C)C(=O)[C@H](O)C3=C(C)[C@@H](OC(=O)[C@H](O)[C@@H](NC(=O)OC(C)(C)C)c4ccccc4)C[C@@](O)([C@@H](OC(=O)c4ccccc4)[C@H]21)C3(C)C`, the result in the series on PC-3 [23] and in the series on PC-3 [16] was Active. In addition, in the series on PC-3 [24], the result was inactive. Moreover, the Activity entry in the series with PC-3 [25] is “tde”.

In general, IC50 refers to the concentration that gives 50% inhibition. The low end stands for greater potency in that assay, the high end for weaker potency in that assay.
